Assay outcomes as filed in PubChem.
dFosB act-1 – activators of delta FosB homodimer, primary screen, biochemical, fluorescence polarization, TAMRA-CDK5 oligo, single point | Protein FosB (Mus musculus), P13346 | purified delta FosB; percent of positive-control signal above neutral wells | activation, % at 25 µM | 0.99% of 340,000 active;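 active = mean activation above about 17%, with every replicate also reaching it, limit read from the data, passing the limit was not always enough; inconclusive = only one of the two conditions met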
PvdQ inh – P. aeruginosa PvdQ acylase inhibitors, primary screen, biochemical, fluorescence, plate reader and imaging, single point; 0.063% of 340,000 active; PvdQ acylase [Pseudomonas aeruginosa LESB58]; inhibition, % at 10 µM; purified PvdQ acylase; in the data active = inhibition above about 30%, passing the limit was not always enough; inconclusive = no clear call, values can overlap the other calls;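 also: 0% = vehicle neutral wells and 100% = reference inhibitor wells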
Ecoli rRNA inh – reduced GFP signal of wild-type E. coli, primary screen, bacterial rRNA inhibitor project, GFP/RFP fluorescence, OD600, single point | E. coli WT GFP vs humanized-ribosome RFP mutants, 24 h; active compounds read low; DMSO median 0, no signal -100 | GFP signal change (wild-type ribosome), % (concentration not given with the values) | 1.6% of 350,000 active;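 active = significant combined selectivity score with lowered wild-type GFP, culture density cut under 30%, mutant RFP and density less affected; inactive = any of these conditions unmet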
SR-BI uptake up – activators of SR-BI mediated DiI-HDL uptake, primary screen, ldlA[mSR-BI] CHO cells, DiI fluorescence. 0.096% of 320,000 active. 3 h; 100 = double the neutral-control signal. activation, % at 12.5 µM. AID 504775, 2011;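 active = mean replicate activation of at least 60% and every replicate at or above 60%; inconclusive = mean or all-replicate condition met, but not both; inactive = mean below 60% and not all replicates reaching 60%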;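 also: 0% = median plate neutral-control signal and 100% = twice that signal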
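Test system: SR-BI-overexpressing, LDLR-lacking CHO cells; Medium: Ham's F12 with 0.5% BSA, HEPES 25 mM, pH 7.4; Schedule: 3 h, 37 °C; Technique: bottom-read fluorescence, 550/595 nm.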
SR-BI HDL uptake – inhibitors of SR-BI mediated HDL lipid uptake, primary screen, ldlA[mSR-BI] cells, fluorescence, single point; ldlA[mSR-BI] CHO cells, DiI-HDL uptake fluorescence, 3 h; inhibition, % at 12.5 µM; 0.96% of 320,000 active;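 active = mean replicate inhibition of at least 70% and a set share of replicates each scoring 70 or more; inconclusive = meets just one of the two criteria; inactive = fails both criteria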;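 also: 0% = median of neutral control wells and 100% = median of positive control wells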
Target sequence (Q61009 whole entry, looked up): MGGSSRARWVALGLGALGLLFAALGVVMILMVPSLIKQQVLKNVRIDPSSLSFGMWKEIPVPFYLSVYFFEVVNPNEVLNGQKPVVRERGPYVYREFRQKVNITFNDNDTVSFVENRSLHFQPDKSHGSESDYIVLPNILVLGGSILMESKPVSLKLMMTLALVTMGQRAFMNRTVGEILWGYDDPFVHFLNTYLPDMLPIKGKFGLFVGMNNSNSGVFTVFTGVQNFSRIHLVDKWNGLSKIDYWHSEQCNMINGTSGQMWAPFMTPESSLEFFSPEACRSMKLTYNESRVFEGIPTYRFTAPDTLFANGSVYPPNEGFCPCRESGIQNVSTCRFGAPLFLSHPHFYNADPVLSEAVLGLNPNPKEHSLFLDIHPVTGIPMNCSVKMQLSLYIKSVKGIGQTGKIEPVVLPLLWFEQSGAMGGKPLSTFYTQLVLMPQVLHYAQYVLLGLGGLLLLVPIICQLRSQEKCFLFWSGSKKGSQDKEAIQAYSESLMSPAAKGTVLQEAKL
XiGFP reactiv – activators of inactive X chromosome reactivation, primary screen, imaging, XiGFP fibroblasts, GFP high-content imaging, set 2; XiGFP mouse fibroblasts, % GFP-positive cells imaging, 3 d; cells co-treated with 5-aza-dC sensitizer; scaled so ellipticine positive control = 100%; AID 743238, 2013; activation, % at 7.58 µM; 0.055% of 360,000 active;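 active = mean normalized replicate activation at least 10% and every replicate at or above 10%; inconclusive = only one of the two criteria met; inactive = mean below 10% and not all replicates reach 10%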;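 also: 0% = median of on-plate neutral control wells and 100% = ellipticine 6 µM median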
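material = 68-5-11 XiGFP fibroblast line | medium = DMEM plus 5-aza-dC sensitizer | schedule = 3 days compound exposure | benchmarks = positive control ellipticine, 6 µM final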
dFosB act-2 – activators of mouse delta FosB DNA binding, confirmation, biochemical, fluorescence polarization, TAMRA-CDK5 oligo, cherry-picked samples | shares compounds with dFosB act-1 | purified delta FosB; normalised: neutral wells 0, positive control 100 | activation, % at 24.9 µM | 2,400 tested, under 10 active | AID 588690, 2011;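 active = highest replicate activation at or above 34% and every replicate reaching that threshold; inconclusive = meets only one of the two criteria; inactive = meets neither criterion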;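 also: higher polarization means more probe DNA bound by delta FosB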
Numbers without * were called inactive; u = inconclusive; x = no result shown. Most compounds without a hit are left out; they make up all but 2.6% or so of the library.

SMILES | dFosB act-1 | PvdQ inh | Ecoli rRNA inh | SR-BI uptake up | SR-BI HDL uptake | XiGFP reactiv | dFosB act-2
COC(=O)CSc1nc(-c2ccc(F)cc2)cc(C(F)(F)F)n1 | 5 | 4 | x | -23 | 23 | x | x
CC(C)NC(=O)N(C)C[C@H]1OCCCC[C@@H](C)Oc2ccc(NC(=O)C3CCCCC3)cc2C(=O)N([C@H](C)CO)C[C@@H]1C | x | x | 16 | x | x | 0 | x
Cc1ccc(C(=O)NC(=S)Nc2ccc3[nH]c(=O)[nH]c3c2)c(C)c1 | 28* | -4 | 17 | -3 | 3 | 1 | 7
O=C(Cn1sc2ccccc2c1=O)Nc1ccc(Cl)cc1 | x | x | -13 | x | x | 0 | x
COc1cc(CN(C(=S)NCC(=O)N2CCCC2)C2CCCC2)cc(OC)c1OC | -2 | -3 | -5 | -17 | 17 | 0 | x
Cc1cc(N2CCN(C(=O)c3ccco3)CC2)n2ncnc2n1 | 2 | -14 | x | 9 | -9 | x | x
COc1cc(NC(=O)c2ccccc2Cl)ccc1NC(=O)c1cccs1 | -7 | 7 | -3 | -67 | 67 | 0 | x
CC(=O)Nc1ccc(NC(=O)CSc2nc(N)c(NC(=O)c3ccccc3F)c(=O)[nH]2)cc1 | 17* | -12 | 5 | 21 | -21 | 0 | -1
O=C(N/N=C/c1cc2c(cc1Cl)OCO2)c1ccncc1 | -6 | -1 | x | -29 | 29 | 0 | x
c1nc(NCc2ccc3c(c2)OCO3)c2cc(-c3ccc4c(c3)OCCO4)ccc2n1 | 39* | -4 | -22 | -7 | 7 | 0 | 3
O=C(Nc1ccc(F)cc1)N[C@@H]1CC[C@@H](CC(=O)N2CCCCC2)O[C@@H]1CO | x | x | 1 | x | x | 0 | x
Cc1ccccc1NC(=O)c1ccc(F)c(S(=O)(=O)N2CCN(c3ccccn3)CC2)c1 | 19* | -10 | 16 | -21 | 21 | x | 0
CCc1cccc(NC(=O)CC2Oc3ccccc3NC2=O)c1 (stereo not given) | 21* | -7 | 2 | 2 | -2 | 0 | 0
CCC(C)C(NC(N)=O)C(=O)Nc1ccc(C)c(Cl)c1 (stereo not given) | 0 | -7 | x | -17 | 17 | 0 | x
CCNC(=O)Nc1ccc2c(c1)C(=O)N(C)[C@@H]1CC[C@H](CC(=O)NCCOC)O[C@H]1CO2 | x | x | 1 | x | x | 0 | x
O=C(Nc1nc2ccc(F)cc2s1)c1ccc(N2CCCC2=O)cc1 | 25* | 3 | -5 | -36 | 36 | 0 | 0
Cc1ccc(NC(=O)CN2C(=O)N/C(=C/c3ccc(N4CCOCC4)cc3)C2=O)cc1 | -2 | -1 | x | -5 | 5 | 0 | x
CC(=O)c1sc(NC(=O)c2ccc(F)cc2)nc1-c1ccccc1 | 25* | -15 | 3 | -54 | 54 | 0 | 7
COc1ccc([N+](=O)[O-])cc1NC(=O)c1ccc(Br)s1 | 59* | 8 | 17 | -64 | 64 | 0 | 4
O=C(Nc1cccnc1)c1cc(S(=O)(=O)N2CCOCC2)ccc1Br | -3 | 6 | 9 | 14 | -14 | 0 | x
COc1ccc(NC(=O)N(C)C[C@@H]2Oc3ccc(NC(=O)Nc4c(C)noc4C)cc3CC(=O)N([C@H](C)CO)C[C@@H]2C)cc1 | x | x | 4 | x | x | 0 | x
COc1ccccc1NC(=O)Cn1nnc(C(=O)NCCc2ccccc2)c1N | 40* | 10 | x | -30 | 30 | 0 | 1
COc1ccc(-c2cc(=O)oc3c(C)c(OC(C)C(=O)Nc4ccc(CN5CCOCC5)cc4)ccc23)cc1 (stereo not given) | 43* | -6 | -3 | -30 | 30 | 0 | 7
CCOc1cc(/C=C2\SC(N)=NC2=O)ccc1O | -2 | 0 | 2 | 16 | -16 | 0 | x
CC(C)CC(NC(=O)C(Cc1ccc(OCc2ccccc2)cc1)NC(=O)OC(C)(C)C)C(N)=O (stereo not given) | 30* | -2 | x | -6 | 6 | x | 1
SMILES | dFosB act-1 | PvdQ inh | Ecoli rRNA inh | SR-BI uptake up | SR-BI HDL uptake | XiGFP reactiv | dFosB act-2
COC(=O)C1CCN(C(=O)COC(=O)C2CCN(S(=O)(=O)c3ccc4c(c3)OCCO4)CC2)CC1 | -3 | -5 | 5 | x | -35 | 0 | x
CC(=O)c1cccc(NS(=O)(=O)c2ccc(N/C=C\C(=O)c3ccc(C)cc3)cc2)c1 | 23* | -4 | x | -42 | 42 | x | 0
O=C(Nc1ccccc1Cc1ccccc1)c1ccccc1NS(=O)(=O)c1ccc(Cl)s1 | -4 | 1 | x | 10 | -10 | 0 | x
C[C@H](CO)N1C[C@H](C)[C@H](CN(C)C(=O)C2CC2)Oc2cc(-c3ccc(F)cc3)ccc2S1(=O)=O | x | x | -7 | x | x | -1 | x
CSc1ccccc1NC(=O)c1ccc(Br)o1 | -11 | -6 | x | -18 | 18 | x | x
CCOc1cc(/C=C(/C#N)c2nc3ccccc3[nH]2)ccc1Oc1ccc([N+](=O)[O-])cn1 | 50* | -9 | 13 | -47 | 47 | x | 7
CCN(CC)CCCNC(=O)C(C)n1nc(C)c2sc3ccccc3c2c1=O (stereo not given) | -2 | -11 | x | 18 | -18 | x | x
Oc1ccc(C2=NN(c3ccccc3)C(c3ccc(F)cc3)C2)cc1 (stereo not given) | -7 | -4 | -4 | -27 | 27 | 0 | x
Cc1occc1C(=O)N/N=C/c1ccc(OCc2ccccc2)cc1 | 30* | 7 | 1 | -10 | 10 | 0 | 3
CC(=O)Nc1ccc(C(=O)NNC(=O)c2ccc(Cl)cc2)cc1 | 7 | -11 | 8 | 5 | -5 | 0 | x
Cc1ccc(-c2cc(C(F)F)n3ncc(C(=O)N4CCN5CCCC5C4)c3n2)cc1 (stereo not given) | -17 | 7 | x | -69 | 69 | x | x
COc1cc(OC)c(NC(=O)Nc2ccc(OC)c(OC)c2)cc1Cl | -4 | 9 | x | 5 | -5 | x | x
